This note sets out measurements from ChEMBL document CHEMBL4616611, “Synthesis and biological evaluation of FICZ analogues as agonists of aryl hydrocarbon receptor” (Bioorg Med Chem Lett, 2020).

The target of data set [1] is T1, CYP1A1 (Homo sapiens, UniProt P35869).
T1 sequence (P35869 whole entry): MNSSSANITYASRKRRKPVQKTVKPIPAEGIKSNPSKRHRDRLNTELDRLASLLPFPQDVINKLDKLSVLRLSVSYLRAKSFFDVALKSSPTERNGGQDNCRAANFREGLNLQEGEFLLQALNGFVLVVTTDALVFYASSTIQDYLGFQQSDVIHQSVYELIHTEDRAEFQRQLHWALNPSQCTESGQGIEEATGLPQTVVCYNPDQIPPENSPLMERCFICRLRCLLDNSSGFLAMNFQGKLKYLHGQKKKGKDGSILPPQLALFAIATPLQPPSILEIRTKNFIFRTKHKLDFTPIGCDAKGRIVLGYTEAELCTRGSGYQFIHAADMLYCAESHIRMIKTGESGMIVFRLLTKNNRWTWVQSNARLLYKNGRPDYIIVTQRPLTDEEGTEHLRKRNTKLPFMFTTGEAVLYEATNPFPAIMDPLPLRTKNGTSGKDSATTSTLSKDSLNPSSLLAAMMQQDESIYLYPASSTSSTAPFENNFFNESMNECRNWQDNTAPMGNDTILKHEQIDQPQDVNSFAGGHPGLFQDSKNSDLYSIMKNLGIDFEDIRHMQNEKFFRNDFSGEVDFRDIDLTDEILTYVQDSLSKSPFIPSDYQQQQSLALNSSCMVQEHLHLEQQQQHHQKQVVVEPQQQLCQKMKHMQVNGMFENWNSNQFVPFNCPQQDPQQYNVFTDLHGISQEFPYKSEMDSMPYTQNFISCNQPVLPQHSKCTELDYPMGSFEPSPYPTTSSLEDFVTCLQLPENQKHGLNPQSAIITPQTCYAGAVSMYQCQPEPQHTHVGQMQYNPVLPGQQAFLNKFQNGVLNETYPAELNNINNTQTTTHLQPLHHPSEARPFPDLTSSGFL
The data set is described as follows: Agonist activity at AhR in human HepG2 cells assessed as induction of CYP1A1 activity at 0.13 nM using 7-ethoxyresorufin as substrate after 24 hrs by ethoxyresorufin-O-deethylase assay relative to DMSO. Type of data set: cell-based. Particulars: probe 7-ethoxyresorufin, read-out: FC. Summed up:
(§1)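 EROD read-out of CYP1A1 activity in HepG cells treated for 24 h with compound or vehicle (DMSO) at 0.13 nM, 3.2 nM and 80 nM. Activity is reported as fold induction over the DMSO-treated cells.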

Data set [2] deals with T1, CYP1A1. The data set is described as follows: Agonist activity at AhR in human HepG2 cells assessed as induction of CYP1A1 activity at 3.2 nM using 7-ethoxyresorufin as substrate after 24 hrs by ethoxyresorufin-O-deethylase assay relative to DMSO. Type of data set: cell-based. The following applies: probe 7-ethoxyresorufin, read-out: FC. Summed up:
as §1

In data set [3] the target is T2, Aryl hydrocarbon receptor (Homo sapiens, UniProt P35869).
T2 sequence (P35869 whole entry): T1 sequence (P35869 whole entry)
The data set is described as follows: Agonist activity at AhR in human HepG2 cells assessed as increase in CYP1A1 protein expression at 300 nM after 24 hrs by Western blot analysis. It counts as cell-based. Particulars: hepg2, 24 h, 0.3 µM. Summed up:
(§2)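 HepG2 cells were exposed to a dose series for 24 h. CYP1A1 protein levels were then assessed by Western blotting.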
In general terms: A western blot detects proteins with antibodies after separation by electrophoresis.

In data set [4] the target is T1, CYP1A1. The experiment in a line: Agonist activity at AhR in human HepG2 cells assessed as induction of CYP1A1 activity at 80 nM using 7-ethoxyresorufin as substrate after 24 hrs by ethoxyresorufin-O-deethylase assay relative to DMSO. Type of data set: cell-based. Particulars: probe 7-ethoxyresorufin, read-out: FC. The method in brief: as §1
Data set [5] deals with T1, CYP1A1. The experiment in a line: Agonist activity at AhR in human HepG2 cells assessed as induction of CYP1A1 activity at 3.2 nM using 7-ethoxyresorufin as substrate after 24 hrs by ethoxyresorufin-O-deethylase assay relative to 3-phenylbenzo[f]chromen-1-one. Type of data set: cell-based. The following applies: probe 7-ethoxyresorufin, read-out: FC.
Data set [6] concerns the target T1, CYP1A1. The experiment in a line: Agonist activity at AhR in human HepG2 cells assessed as induction of CYP1A1 activity at 0.13 nM using 7-ethoxyresorufin as substrate after 24 hrs by ethoxyresorufin-O-deethylase assay relative to 3-phenylbenzo[f]chromen-1-one. Type of data set: cell-based. Particulars: probe 7-ethoxyresorufin, read-out: FC.
The target of data set [7] is T2, Aryl hydrocarbon receptor. The experiment in a line: Agonist activity at AhR in human HepG2 cells assessed as increase in CYP1A1 protein expression at 3 to 10 nM after 24 hrs by Western blot analysis. It counts as cell-based. The following applies: hepg2, 24 h. The method in brief:
as §2

A further data set deals with HepG2. The experiment in a line: Effect on AhR mRNA expression in human HepG2 cells assessed as 100 nM after 6 hrs by q-RT-PCR analysis. It counts as functional, cell-based. Summed up: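 HepG2 cells were treated at 100 nM for 6 h. AhR and CYP1A1 mRNA levels were then quantified by qRT-PCR, normalized to GAPDH.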
Data set [8] has as its target T2, Aryl hydrocarbon receptor. The data set is described as follows: Agonist activity at AhR in human HepG2 cells assessed as induction of CYP1A1 expression at <30 pM after 24 hrs by ethoxyresorufin-O-deethylase assay. It counts as cell-based. The following applies: hepg2, 24 h. Summed up:
(§3)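 Full dose-response in the EROD assay. HepG2 cells were treated for 24 h across a concentration series, with FICZ as the reference agonist. CYP1A1 induction was read out and EC50 values were derived from the curves.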

The target in data set [9] is T2, Aryl hydrocarbon receptor. The experiment in a line: Agonist activity at AhR in human HepG2 cells assessed as increase in CYP1A1 protein expression after 24 hrs by Western blot analysis. It counts as cell-based. Particulars: hepg2, 24 h. Summed up:
as §2

Data set [10] addresses T2, Aryl hydrocarbon receptor. The data set is described as follows: Potency index, ratio of FICZ EC50 to test compound EC50 for agonist activity at AhR in human HepG2 cells assessed as increase in CYP1A1 expression after 24 hrs by ethoxyresorufin-O-deethylase assay. It counts as cell-based. Particulars: hepg2, 24 h.
The target of data set [11] is T2, Aryl hydrocarbon receptor. The data set is described as follows: Agonist activity at AhR in human HepG2 cells assessed as induction of CYP1A1 expression after 24 hrs by ethoxyresorufin-O-deethylase assay. It counts as cell-based. The following applies: for Activity: human, hepg2, 24 h. Summed up: as §3

SMILES strings stand for the structures. Activity calls are given as the source filed them. The rule behind the calls is not given here.

Regarding `O=c1cc(-c2ccccc2)oc2ccc3ccccc3c12` [BETA-NAPHTHOFLAVONE], the fold induction at 24 h, 0.00013 µM on CYP1A1 [1] stood at 0.8. The fold induction at 24 h, 0.0032 µM on CYP1A1 [2] worked out at 1.1. Moreover, the result in [3] was Active. The fold induction at 24 h, 0.08 µM at CYP1A1 [4] was 11.2.
As to `OCc1c2[nH]c3ccccc3c2cc2[nH]c3ccccc3c12`, the figures for the fold induction at 24 h, 0.00013 µM on CYP1A1 [1] and on CYP1A1 [6] were 3.8 and 5, respectively. The fold induction at 24 h, 0.0032 µM turned out to be 12 on CYP1A1 [5] and 13.4 on CYP1A1 [2]. Besides, the fold induction at 24 h, 0.08 µM at CYP1A1 [4] was 59.2.
For the compound `Cn1c2ccccc2c2cc3[nH]c4ccccc4c3c(CO)c21`, the fold induction at 24 h, 0.00013 µM on CYP1A1 [1] was determined as 5.3. For the same compound, the fold induction at 24 h, 0.0032 µM at CYP1A1 [2] worked out at 26.7. Besides, the fold induction at 24 h, 0.08 µM on CYP1A1 [4] turned out to be 62.6.
For `Cn1c2ccccc2c2c(C=O)c3c(cc21)c1ccccc1n3C`, in that order: 1.6, 3.4 and 39.4.
On to `OCc1c2c(cc3c4ccccc4n(Cc4ccccc4)c13)[nH]c1ccccc12`, for which, on CYP1A1 [1], the fold induction at 24 h, 0.00013 µM worked out at 0.4. Further, the fold induction at 24 h, 0.0032 µM at CYP1A1 [2] came to 0.7. In addition, the fold induction at 24 h, 0.08 µM on CYP1A1 [4] was 3.6.
For `CCn1c2ccccc2c2c(C=O)c3c(cc21)c1ccccc1n3C`, in that order: 1.4, 4.5 and 25.1.
As to `CCCn1c2ccccc2c2cc3[nH]c4ccccc4c3c(CO)c21`, on CYP1A1 [1], the fold induction at 24 h, 0.00013 µM was 0.4. In addition, on CYP1A1 [2], the fold induction at 24 h, 0.0032 µM turned out to be 0.5. Besides, the fold induction at 24 h, 0.08 µM at CYP1A1 [4] is 3.4.
In the case of `Cn1c2ccccc2c2cc3c(c(C=O)c21)c1ccccc1n3Cc1ccccc1`, on CYP1A1 [1], the fold induction at 24 h, 0.00013 µM was 1. Further, the fold induction at 24 h, 0.0032 µM at CYP1A1 [2] came out at 4.2. The fold induction at 24 h, 0.08 µM at CYP1A1 [4] amounted to 27.5.
Turning to `CCCn1c2ccccc2c2c(C=O)c3c(cc21)c1ccccc1n3C`, at CYP1A1 [1], the fold induction at 24 h, 0.00013 µM was 1.3. Further, the fold induction at 24 h, 0.0032 µM on CYP1A1 [2] is 1.9. Also, at CYP1A1 [4], the fold induction at 24 h, 0.08 µM was 8.9.
As for `CCn1c2ccccc2c2cc3[nH]c4ccccc4c3c(CO)c21`, the fold induction at 24 h, 0.00013 µM at CYP1A1 [1] turned out to be 1.4. The fold induction at 24 h, 0.0032 µM at CYP1A1 [2] came to 3.5. Also, on CYP1A1 [4], the fold induction at 24 h, 0.08 µM amounted to 31.8.
As for `Cn1c2ccccc2c2cc3[nH]c4ccccc4c3c(C=O)c21`, the Activity result is recorded as “Active” in data set [7], “Active” in data set [8], “Dose-dependent effect” in [9] and “Dose-dependent effect” in [11]. Moreover, the fold induction at 24 h, 0.00013 µM at CYP1A1 [1] stood at 27.3. For the same compound, the outcome with HepG2 was inactive. Besides, at CYP1A1 [2], the fold induction at 24 h, 0.0032 µM was found to be 88.9. Further, the “Ratio EC50” value in [10] worked out at 8. The EC50 (in general, the midpoint of the concentration-response curve) in data set [11] stood at 0.26 nM. In addition, the fold induction at 24 h, 0.08 µM at CYP1A1 [4] came out at 82.4.
For `O=Cc1c2[nH]c3ccccc3c2cc2[nH]c3ccccc3c12`, the Activity result in data set [11] is recorded as “Dose-dependent effect”.
For `OCc1c2c(cc3c4ccccc4n(CC4CC4)c13)[nH]c1ccccc12`, the fold induction at 24 h, 0.00013 µM at CYP1A1 [1] amounted to 0.3. At CYP1A1 [2], the fold induction at 24 h, 0.0032 µM was found to be 0.5. Moreover, the fold induction at 24 h, 0.08 µM on CYP1A1 [4] was 2.6.
